Measurements: ChEMBL document CHEMBL4130635, “2,4-Diaminoquinazolines as Dual Toll-like Receptor (TLR) 7/8 Modulators for the Treatment of Hepatitis B Virus” (J Med Chem, 2018)
The source made the active and inactive calls. No cut-off for these calls is given here.

Experiments:
Cytochrome P450 2D6 = Cytochrome P450 2D6 (Homo sapiens, UniProt P10635); experiment: Inhibition of CYP2D6 (unknown origin); assay type: ADME
[1] = Intrinsic clearance in human liver microsomes assessed per mg protein at 1 uM up to 60 mins; assay type: ADME, microsome; settings: read-out: CLH
[2] = Protein binding in human plasma fraction at 5 uM after 4.5 hrs LC-MS/MS-based rapid equilibrium dialysis method; assay type: ADME, cell-free; settings: read-out: PPB (converted)
[3] = Tmax in Sprague-Dawley rat plasma at 10 mg/kg, po; assay type: ADME, organism-based
[4] = Cmax in Sprague-Dawley rat liver at 10 mg/kg, po; assay type: ADME, organism-based; set-up: dose 10 mg/kg, route oral
Outline: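 Male Sprague-Dawley rats given 10 mg/kg po as a solution. Compound measured in portal vein, systemic plasma and liver. Cmax taken from concentration–time profiles.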

[5] = AUC (0 to last) in C57BL/6J mouse plasma at 10 mg/kg, po by LC-MS analysis; assay type: ADME, organism-based; set-up: dose 10 mg/kg, route oral, time 0 - last
Outline: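 Healthy C57BL/6 mice were dosed once by mouth at 0.3, 1, 3, 10 or 30 mg/kg in 20% HP-β-CD, in groups of 15 per dose. Three mice per group were sacrificed at 0.5, 1, 2, 4 or 7 h, and plasma and liver compound levels were measured by LC–MS. Values were rounded to whole numbers.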

Plasma [6] = experiment: Induction of IFNalpha levels in C57BL/6J mouse plasma at 30 mg/kg, po by ELISA; assay type: functional
Liver [7] = experiment: Induction of IFNalpha levels in C57BL/6J mouse liver at 1 mg/kg, po by ELISA (reference value: 30 pg/g); assay type: functional
Plasma [8] = experiment: Upregulation of IP-10 mRNA expression levels in C57BL/6J mouse plasma at 0.3 mg/kg, po by RT-qPCR analysis (reference value: 1); assay type: functional
Plasma [9] = experiment: Upregulation of IP-10 mRNA expression levels in C57BL/6J mouse plasma at 30 mg/kg, po by RT-qPCR analysis (reference value: 1); assay type: functional
Plasma [10] = experiment: Effect on cytokine profile in C57BL/6J mouse plasma assessed as IFNgamma levels at 0.3 mg/kg, po by multiplex assay; assay type: functional, organism-based
Outline: (§1)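 Single oral gavage in 20% HP-β-CD to healthy C57BL/6 mice, groups of 15 at 0.3, 1, 3, 10 or 30 mg/kg. Three mice per group sacrificed at 0.5, 1, 2, 4 or 7 h. Plasma and liver cytokines by multiplex, maximum level reported, rounded to nearest multiple of 5.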

Plasma [11] = experiment: Effect on cytokine profile in C57BL/6J mouse plasma assessed as IFNgamma levels at 1 mg/kg, po by multiplex assay; assay type: functional, organism-based; outline: as §1
Liver [12] = experiment: Effect on cytokine profile in C57BL/6J mouse liver assessed as IFNgamma levels at 0.3 mg/kg, po by multiplex assay; assay type: functional, organism-based; outline: as §1
Liver [13] = experiment: Proinflammatory activity in C57BL/6J mouse liver assessed as CXCL-1 levels at 10 mg/kg, po by multiplex assay (reference value: 25 pg/g); assay type: functional
Plasma [14] = experiment: Proinflammatory activity in C57BL/6J mouse plasma assessed as IL-6 levels at 10 mg/kg, po by multiplex assay (reference value: 505 pg/ml); assay type: functional
Plasma [15] = experiment: Proinflammatory activity in C57BL/6J mouse plasma assessed as IL-6 levels at 30 mg/kg, po by multiplex assay (reference value: 505 pg/ml); assay type: functional
Liver [16] = experiment: Proinflammatory activity in C57BL/6J mouse liver assessed as IL-6 levels at 0.3 mg/kg, po by multiplex assay (reference value: 10 pg/g); assay type: functional, organism-based
Liver [17] = experiment: Proinflammatory activity in C57BL/6J mouse liver assessed as TNFalpha levels at 3 mg/kg, po by multiplex assay (reference value: 15 pg/g); assay type: functional
[18] = AUC (0 to last) in cynomolgus monkey plasma at 1 mg/kg, po by LC-MS analysis; assay type: ADME, organism-based, Macaca fascicularis; set-up: dose 1 mg/kg, time 0 - last, route oral
Outline: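 Healthy cynomolgus monkeys received single oral doses of 1, 3, 9 and 30 mg/kg, with a 2-week wash-out between doses. Systemic compound concentrations were measured by LC–MS at 0.25, 0.5, 1, 2, 4, 8 and 24 h postdose.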

Cynomolgus monkey [19] = experiment: Plasma concentration in cynomolgus monkey at 3 mg/kg, po by LC-MS analysis; assay type: ADME, organism-based, Macaca fascicularis; settings: in vivo
Cynomolgus monkey [20] = experiment: Induction of IFNalpha levels in cynomolgus monkey plasma at 1 mg/kg, po after 24 hrs by ELISA; assay type: functional, Macaca fascicularis
Outline: (§2)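 Healthy cynomolgus monkeys given single oral doses of 1, 3, 9 and 30 mg/kg, with a 2-week wash-out planned between doses. Systemic cytokine levels in plasma were sampled at 0.5, 1, 2, 4, 9 and 24 h postdose.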

Cynomolgus monkey [21] = experiment: Induction of IFNalpha levels in cynomolgus monkey plasma at 9 mg/kg, po after 24 hrs by ELISA; assay type: functional, Macaca fascicularis; outline: as §2
Cynomolgus monkey [22] = experiment: Induction of IFNalpha levels in cynomolgus monkey plasma at 30 mg/kg, po after 24 hrs by ELISA; assay type: functional, Macaca fascicularis; outline: as §2
Cynomolgus monkey [23] = experiment: Effect on cytokine profile in cynomolgus monkey plasma assessed as IP10 levels at 9 mg/kg, po after 24 hrs by Luminex assay (reference value: 18.5 pg/ml); assay type: functional, Macaca fascicularis; outline: as §2
Cynomolgus monkey [24] = experiment: Activation of monocytes in cynomolgus monkey plasma assessed as upregulation of MIP1 levels at 1 mg/kg, po after 24 hrs by Luminex assay (reference value: 37 pg/ml); assay type: functional, Macaca fascicularis
Cynomolgus monkey [25] = experiment: Induction of ISG response in cynomolgus monkey plasma assessed as upregulation of Isg15 mRNA expression at 1 mg/kg, po after 24 hrs by Fluidigm RT-qPCR analysis (reference value: 1); assay type: functional, Macaca fascicularis
Outline: (§3)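 Cynomolgus monkeys, single oral doses of 1, 3, 9 and 30 mg/kg with a planned 2-week wash-out between doses. Systemic ISG (ISG15, Mx1, OAS1) mRNA was measured by Fluidigm RT-qPCR at 1, 2, 4, 8 and 24 h postdose.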

Cynomolgus monkey [26] = experiment: Induction of ISG response in cynomolgus monkey plasma assessed as upregulation of Isg15 mRNA expression at 30 mg/kg, po after 24 hrs by Fluidigm RT-qPCR analysis (reference value: 1); assay type: functional, Macaca fascicularis; outline: as §3
Cynomolgus monkey [27] = experiment: Induction of ISG response in cynomolgus monkey plasma assessed as upregulation of Mx1 mRNA expression at 3 mg/kg, po after 24 hrs by Fluidigm RT-qPCR analysis (reference value: 1); assay type: functional, Macaca fascicularis; outline: as §3
Cynomolgus monkey [28] = experiment: Induction of ISG response in cynomolgus monkey plasma assessed as upregulation of Oas1b mRNA expression at 9 mg/kg, po after 24 hrs by Fluidigm RT-qPCR analysis (reference value: 1); assay type: functional, Macaca fascicularis; outline: as §3
[29] = molecular target: T1, TLR7 and TLR8 (Homo sapiens) (UniProt Q9NYK1+Q9NR97); experiment: Agonist activity at TLR7/8 in human PBMCs co-cultured with primary human hepatocytes infected with HBV genotype C for 12 days assessed as increase in IL-12p40 levels up to 5 uM measured after 42 days
T1 sequence (Q9NR97 whole entry, looked up): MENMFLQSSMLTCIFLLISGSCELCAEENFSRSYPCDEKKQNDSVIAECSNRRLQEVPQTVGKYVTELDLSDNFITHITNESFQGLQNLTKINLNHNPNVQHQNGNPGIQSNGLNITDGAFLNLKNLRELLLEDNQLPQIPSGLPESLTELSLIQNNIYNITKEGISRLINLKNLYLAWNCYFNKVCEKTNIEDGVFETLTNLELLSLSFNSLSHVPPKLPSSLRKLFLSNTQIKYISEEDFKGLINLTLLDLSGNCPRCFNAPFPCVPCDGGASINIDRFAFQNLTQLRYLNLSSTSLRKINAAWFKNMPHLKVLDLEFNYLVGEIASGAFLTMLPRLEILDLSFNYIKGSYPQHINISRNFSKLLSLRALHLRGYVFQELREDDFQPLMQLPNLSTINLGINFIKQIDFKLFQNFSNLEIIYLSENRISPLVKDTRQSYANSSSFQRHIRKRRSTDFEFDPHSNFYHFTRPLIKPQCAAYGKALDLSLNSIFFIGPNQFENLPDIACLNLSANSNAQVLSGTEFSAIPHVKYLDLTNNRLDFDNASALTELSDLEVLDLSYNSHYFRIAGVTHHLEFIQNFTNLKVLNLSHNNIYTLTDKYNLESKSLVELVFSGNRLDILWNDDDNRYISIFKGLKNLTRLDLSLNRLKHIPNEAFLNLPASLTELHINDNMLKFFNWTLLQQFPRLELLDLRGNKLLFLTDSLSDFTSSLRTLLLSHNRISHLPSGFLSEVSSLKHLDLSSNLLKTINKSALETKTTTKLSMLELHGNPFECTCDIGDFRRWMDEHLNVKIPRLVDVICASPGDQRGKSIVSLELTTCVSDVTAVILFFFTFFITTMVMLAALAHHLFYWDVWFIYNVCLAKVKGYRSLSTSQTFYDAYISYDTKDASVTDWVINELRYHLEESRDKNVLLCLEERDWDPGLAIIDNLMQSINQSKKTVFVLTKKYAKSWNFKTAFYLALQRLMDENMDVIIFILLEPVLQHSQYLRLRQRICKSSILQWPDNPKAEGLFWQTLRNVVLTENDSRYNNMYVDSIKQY
T1 sequence (Q9NYK1 whole entry, looked up): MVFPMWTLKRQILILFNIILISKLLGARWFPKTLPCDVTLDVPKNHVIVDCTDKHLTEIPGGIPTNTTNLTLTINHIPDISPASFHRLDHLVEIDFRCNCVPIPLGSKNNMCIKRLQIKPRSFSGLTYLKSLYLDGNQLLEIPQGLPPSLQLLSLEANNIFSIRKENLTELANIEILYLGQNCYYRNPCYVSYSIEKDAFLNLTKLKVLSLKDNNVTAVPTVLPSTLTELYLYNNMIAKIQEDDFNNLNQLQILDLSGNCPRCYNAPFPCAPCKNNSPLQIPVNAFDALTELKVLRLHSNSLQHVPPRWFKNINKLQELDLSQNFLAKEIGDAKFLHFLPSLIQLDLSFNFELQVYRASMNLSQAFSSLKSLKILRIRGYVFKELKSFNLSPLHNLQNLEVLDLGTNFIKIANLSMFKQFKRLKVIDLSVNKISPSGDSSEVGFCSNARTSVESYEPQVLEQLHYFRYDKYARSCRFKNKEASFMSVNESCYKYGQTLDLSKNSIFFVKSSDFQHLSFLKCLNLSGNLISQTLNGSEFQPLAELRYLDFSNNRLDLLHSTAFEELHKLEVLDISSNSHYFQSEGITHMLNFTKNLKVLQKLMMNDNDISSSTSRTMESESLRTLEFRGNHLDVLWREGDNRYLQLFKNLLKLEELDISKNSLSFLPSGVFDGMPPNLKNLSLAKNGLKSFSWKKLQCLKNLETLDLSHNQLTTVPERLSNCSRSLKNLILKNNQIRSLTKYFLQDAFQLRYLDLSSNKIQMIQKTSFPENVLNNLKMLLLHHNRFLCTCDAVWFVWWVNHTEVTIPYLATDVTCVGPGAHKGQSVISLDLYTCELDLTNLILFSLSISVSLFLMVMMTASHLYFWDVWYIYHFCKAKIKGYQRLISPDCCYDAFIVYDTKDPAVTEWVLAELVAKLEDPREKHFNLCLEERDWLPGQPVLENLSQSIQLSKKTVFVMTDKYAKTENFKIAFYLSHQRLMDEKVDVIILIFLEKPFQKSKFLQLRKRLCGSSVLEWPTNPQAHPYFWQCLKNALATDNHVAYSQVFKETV

[30] = molecular target: T1, TLR7 and TLR8 (Homo sapiens); experiment: Agonist activity at TLR7/8 in human PBMCs co-cultured with primary human hepatocytes infected with HBV genotype C for 12 days assessed as increase in VEGF levels up to 5 uM measured after 42 days
Cynomolgus monkey [31] = experiment: Toxicity in cynomolgus monkey assessed as clinical observation changes up to 30 mg/kg, po; assay type: organism-based, Macaca fascicularis; settings: in vivo

Chain of Cytochrome P450 2D6 (P10635 whole entry): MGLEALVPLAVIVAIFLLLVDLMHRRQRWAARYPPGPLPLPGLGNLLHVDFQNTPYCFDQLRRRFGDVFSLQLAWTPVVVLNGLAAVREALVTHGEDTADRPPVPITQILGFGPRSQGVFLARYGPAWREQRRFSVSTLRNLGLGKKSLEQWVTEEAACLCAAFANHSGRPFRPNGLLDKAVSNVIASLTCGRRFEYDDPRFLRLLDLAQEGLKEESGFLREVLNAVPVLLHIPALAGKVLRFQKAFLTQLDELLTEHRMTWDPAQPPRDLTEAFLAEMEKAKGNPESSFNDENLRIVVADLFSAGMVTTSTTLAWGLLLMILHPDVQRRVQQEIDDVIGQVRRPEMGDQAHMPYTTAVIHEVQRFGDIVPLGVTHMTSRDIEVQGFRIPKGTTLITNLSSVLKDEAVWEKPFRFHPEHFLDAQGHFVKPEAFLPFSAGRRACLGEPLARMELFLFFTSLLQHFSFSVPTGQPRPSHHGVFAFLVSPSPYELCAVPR

**Q.** Which results are given for `CCC[C@@H](CCO)Nc1nc(N)nc2c(F)cccc12`?
**A.** IC50 (Cytochrome P450 2D6): 5.7 µM; microsomal CLint at 1 µM [1]: 8 µL/min/mg; fraction unbound at 4.5 h, 5 µM [2]: 0.34; Tmax [3]: 30 min; Cmax [4]: 285 ng/g; AUC(0-t) [5]: 0.141 µg·h/mL; Activity (Plasma [6]): 1930 pg/mL; Activity (Liver [7]): 215 pg/g; fold change (FC) (Plasma [8]): 15; fold change (FC) (Plasma [9]): 1100; Activity (Plasma [10]): Below limit of detection; Activity (Plasma [11]): Below limit of detection; Activity (Liver [12]): Below limit of detection; Activity (Liver [13]): 48485 pg/g; Activity (Plasma [14]): >10000 pg/mL; Activity (Plasma [15]): >10000 pg/mL; Activity (Liver [16]): Below limit of detection; Activity (Liver [17]): 2865 pg/g; AUC(0-t) [18]: 0.075 µg·h/mL; Cp (Cynomolgus monkey [19]): 0.014 µg/mL; Activity (Cynomolgus monkey [20]): 3465 pg/mL; Activity (Cynomolgus monkey [21]): >51200 pg/mL; Activity (Cynomolgus monkey [22]): >51200 pg/mL; Activity (Cynomolgus monkey [23]): 2400 pg/mL; Activity (Cynomolgus monkey [24]): 44 pg/mL; fold change (FC) (Cynomolgus monkey [25]): 145; fold change (FC) (Cynomolgus monkey [26]): 285; fold change (FC) (Cynomolgus monkey [27]): 50; fold change (FC) (Cynomolgus monkey [28]): 260; Activity [29]: Active; Activity [30]: Active; Activity (Cynomolgus monkey [31]): Non-Toxic
